One data set deals with Neutrophil collagenase (Homo sapiens, UniProt P22894). Nature of the data set: Inhibition of MMP-8 (unknown origin) using 7-methoxycoumarin-4-yl)acetyl-Pro-Leu-Gly-Leu-(3-(2,4-dinitrophenyl)-L-2,3-diamino-propionyl)Ala-Arg-NH2 as substrate preincubated for 30 mins followed by substrate addition by fluorescence assay. Summed up:
(§1)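 Activated MMP (2 nM) preincubated with inhibitor (10 pM to 1 mM) in 50 mM Tris-HCl pH 7.5, 0.2 M NaCl, 5 mM CaCl2, 20 μM ZnSO4, 0.05% Brij 35, 37 °C for 30 min.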

Data set [1] has as its target Matrix metalloproteinase-9 (Homo sapiens, UniProt P14780). Kind of data set: Inhibition of MMP-9 (unknown origin) using 7-methoxycoumarin-4-yl)acetyl-Pro-Leu-Gly-Leu-(3-(2,4-dinitrophenyl)-L-2,3-diamino-propionyl)Ala-Arg-NH2 as substrate preincubated for 30 mins followed by substrate addition by fluorescence assay. An outline of the steps:
as §1

In the next data set the target is Collagenase 3 (Homo sapiens, UniProt P45452). Nature of the data set: Inhibition of MMP-13 (unknown origin) using 7-methoxycoumarin-4-yl)acetyl-Pro-Leu-Gly-Leu-(3-(2,4-dinitrophenyl)-L-2,3-diamino-propionyl)Ala-Arg-NH2 as substrate preincubated for 30 mins followed by substrate addition by fluorescence assay. Summed up:
as §1

Data set [2] addresses 72 kDa type IV collagenase (Homo sapiens, UniProt P08253). Kind of data set: Inhibition of MMP-2 (unknown origin) using 7-methoxycoumarin-4-yl)acetyl-Pro-Leu-Gly-Leu-(3-(2,4-dinitrophenyl)-L-2,3-diamino-propionyl)Ala-Arg-NH2 as substrate preincubated for 30 mins followed by substrate addition by fluorescence assay. Summed up:
as §1

The subject of the next data set is Brain. Kind of data set: Biodistribution in […] mouse brain at 250 kBq/g, iv after 90 to 120 mins by PET analysis. It counts as ADME, organism-based. To be noted: in vivo. An outline of the steps:
(§2)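 Tracer dosed at 250 kBq/g body weight as a tail-vein bolus (100 μL, flushed with 100 μL saline) into C57/Bl6 mice, then PET scanning on a submillimeter-resolution small-animal scanner. Time-activity curves were drawn for regions of interest as %ID; images cover frames up to 90−120 min p.i.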

In data set [3] the test system is Mus musculus. Kind of data set: Biodistribution in wild type CD1 mouse gall bladder assessed as metabolite 5 at 11.1 MBq, iv measured at 30 mins by gamma counting-based HPLC analysis. It counts as ADME, organism-based. To be noted: in vivo, 0.5 h. Summed up:
(§3)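 About 11.1 MBq injected by tail vein (≤200 μL) into three mice, killed 30 min p.i. Tissues weighed and homogenized in 1% SDS/PBS, extracted with acetonitrile/acetic acid, frozen on dry ice, thawed, centrifuged 13000 rpm 8 min. Supernatants gamma-counted against a dose aliquot for %ID/g, then radio-HPLC on C18 (acetonitrile/water, 0.05% TFA).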

Data set [4] relates to Mus musculus. Kind of data set: Biodistribution in wild type CD1 mouse gall bladder assessed as metabolite 2 at 11.1 MBq, iv measured at 30 mins by gamma counting-based HPLC analysis. To be noted: in vivo, 0.5 h. It counts as ADME, organism-based. Summed up:
as §3

Data set [5] concerns Mus musculus. Nature of the data set: Biodistribution in wild type CD1 mouse gall bladder assessed as metabolite 4 at 11.1 MBq, iv measured at 30 mins by gamma counting-based HPLC analysis. It counts as ADME, organism-based. To be noted: in vivo, 0.5 h. Summed up: as §3
A further data set relates to Lung. Nature of the data set: Biodistribution in […] mouse lung at 250 kBq/g, iv after 90 to 120 mins by PET analysis. It counts as ADME, organism-based. The following applies: in vivo. Summed up: as §2
A further data set relates to Kidney. Kind of data set: Biodistribution in wild type CD1 mouse kidney assessed as metabolite 3 at 11.1 MBq, iv measured at 30 mins by gamma counting-based HPLC analysis. It counts as ADME, organism-based. To be noted: in vivo, 0.5 h. Summed up: as §3
In data set [6] the test system is Mus musculus. Nature of the data set: Biodistribution in […] mouse myocardium at 250 kBq/g, iv after 90 to 120 mins by PET analysis. To be noted: in vivo. It counts as ADME, organism-based. Summed up:
as §2

For data set [7], the system named is Mus musculus. Nature of the data set: Biodistribution in wild type CD1 mouse small intestine assessed as metabolite 1 at 11.1 MBq, iv measured at 30 mins by gamma counting-based HPLC analysis. It counts as ADME, organism-based. To be noted: in vivo, 0.5 h. An outline of the steps:
as §3

Data set [8] relates to Mus musculus. Kind of data set: Biodistribution in wild type CD1 mouse small intestine assessed as metabolite 5 at 11.1 MBq, iv measured at 30 mins by gamma counting-based HPLC analysis. It counts as ADME, organism-based. The following applies: in vivo, 0.5 h. An outline of the steps:
as §3

Data set [9] relates to Mus musculus. Kind of data set: Biodistribution in wild type CD1 mouse gall bladder assessed as metabolite 1 at 11.1 MBq, iv measured at 30 mins by gamma counting-based HPLC analysis. It counts as ADME, organism-based. To be noted: in vivo, 0.5 h. An outline of the steps:
as §3

Data set [10] in a line: 1-octanol-PBS buffer partition coefficient, log D of the compound at 20 kBq after 1 min by gamma counting analysis. It counts as physicochemical.
The test system of a further data set is Serum. Kind of data set: Metabolic stability in mouse serum at 5 MBq after 30 to 120 mins by radio-HPLC analysis. It counts as ADME, cell-free. Summed up: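 PBS-formulated radioligand (20 μL, 5 MBq) added to 200 μL mouse serum at 37 °C. 20 μL samples taken at 10−120 min, quenched in MeOH/CH2Cl2 1:1 and centrifuged 2 min. Organic layer analysed by radio-HPLC, isocratic 35% CH3CN/water (0.1% TFA) for 13 min, then gradient.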

The subject of data set [11] is Mus musculus. Kind of data set: Biodistribution in wild type CD1 mouse small intestine assessed as metabolite 3 at 11.1 MBq, iv measured at 30 mins by gamma counting-based HPLC analysis. It counts as ADME, organism-based. The following applies: in vivo, 0.5 h. An outline of the steps:
as §3

Another data set deals with Muscle tissue. Nature of the data set: Biodistribution in […] mouse muscle at 250 kBq/g, iv after 90 to 120 mins by PET analysis. It counts as ADME, organism-based. To be noted: in vivo. An outline of the steps: as §2

pIC50: −log10 of the molar value.

Matrix metalloproteinase-9, sequence (P14780 whole entry): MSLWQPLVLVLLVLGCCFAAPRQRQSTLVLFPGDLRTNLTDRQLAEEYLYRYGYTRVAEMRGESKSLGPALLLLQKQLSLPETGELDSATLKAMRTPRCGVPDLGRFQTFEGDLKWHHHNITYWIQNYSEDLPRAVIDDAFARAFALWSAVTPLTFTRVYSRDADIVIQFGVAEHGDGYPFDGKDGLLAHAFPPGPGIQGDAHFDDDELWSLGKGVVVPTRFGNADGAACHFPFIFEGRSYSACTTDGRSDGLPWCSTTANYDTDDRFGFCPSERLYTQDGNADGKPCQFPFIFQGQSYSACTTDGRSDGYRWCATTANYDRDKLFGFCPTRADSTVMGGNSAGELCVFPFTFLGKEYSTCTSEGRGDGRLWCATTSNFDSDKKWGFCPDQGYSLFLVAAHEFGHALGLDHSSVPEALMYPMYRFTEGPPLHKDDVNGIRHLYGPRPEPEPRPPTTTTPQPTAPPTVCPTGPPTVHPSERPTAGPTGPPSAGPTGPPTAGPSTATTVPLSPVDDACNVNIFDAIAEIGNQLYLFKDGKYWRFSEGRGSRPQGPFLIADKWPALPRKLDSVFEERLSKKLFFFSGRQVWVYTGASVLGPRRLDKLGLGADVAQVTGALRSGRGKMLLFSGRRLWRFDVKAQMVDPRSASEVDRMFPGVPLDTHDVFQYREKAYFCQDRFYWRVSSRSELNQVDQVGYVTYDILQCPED
Neutrophil collagenase, sequence (P22894 whole entry): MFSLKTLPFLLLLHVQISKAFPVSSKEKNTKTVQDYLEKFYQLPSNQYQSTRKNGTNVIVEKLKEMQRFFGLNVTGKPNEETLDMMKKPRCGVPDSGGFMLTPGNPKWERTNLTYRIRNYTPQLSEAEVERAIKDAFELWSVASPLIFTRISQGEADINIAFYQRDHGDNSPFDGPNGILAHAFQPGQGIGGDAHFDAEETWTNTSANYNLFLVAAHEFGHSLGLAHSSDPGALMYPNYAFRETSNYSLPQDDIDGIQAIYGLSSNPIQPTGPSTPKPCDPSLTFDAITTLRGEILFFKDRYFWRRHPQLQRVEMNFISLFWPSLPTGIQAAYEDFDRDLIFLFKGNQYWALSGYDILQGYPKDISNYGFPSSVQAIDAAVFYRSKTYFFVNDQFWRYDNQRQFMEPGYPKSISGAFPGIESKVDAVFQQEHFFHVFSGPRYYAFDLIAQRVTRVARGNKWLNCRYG
72 kDa type IV collagenase, sequence (P08253 whole entry): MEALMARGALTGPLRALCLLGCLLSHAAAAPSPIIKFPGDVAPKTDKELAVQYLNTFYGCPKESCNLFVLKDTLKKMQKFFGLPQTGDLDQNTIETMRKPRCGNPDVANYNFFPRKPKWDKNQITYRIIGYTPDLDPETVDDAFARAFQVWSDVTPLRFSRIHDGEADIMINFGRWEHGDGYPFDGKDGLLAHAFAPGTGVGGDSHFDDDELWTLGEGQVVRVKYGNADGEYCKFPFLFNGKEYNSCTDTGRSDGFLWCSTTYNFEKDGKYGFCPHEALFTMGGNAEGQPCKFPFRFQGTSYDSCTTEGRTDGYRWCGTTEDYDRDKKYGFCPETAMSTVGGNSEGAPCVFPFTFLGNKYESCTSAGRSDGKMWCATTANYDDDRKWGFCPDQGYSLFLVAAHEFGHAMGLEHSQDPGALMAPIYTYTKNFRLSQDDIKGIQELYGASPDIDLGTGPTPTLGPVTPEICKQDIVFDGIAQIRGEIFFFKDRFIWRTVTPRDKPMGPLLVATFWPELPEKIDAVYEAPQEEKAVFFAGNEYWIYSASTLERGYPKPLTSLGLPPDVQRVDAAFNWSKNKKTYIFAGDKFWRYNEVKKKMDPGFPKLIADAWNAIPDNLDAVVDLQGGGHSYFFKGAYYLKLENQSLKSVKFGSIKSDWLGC

For `Cc1ccc(S(=O)(=O)N(CCN=[N+]=[N-])[C@@H](C(=O)NO)C(C)C)cc1`, the pIC50 (in general, the IC50 on a negative log10 scale, so that one unit is a factor of ten) on Neutrophil collagenase is 9.00; in [1] it was 8.40; on Collagenase 3, 9.00; in data set [2], 8.40.

As to `CC(C)[C@H](C(=O)NO)N(CCn1cc(CN(C)S(=O)(=O)c2ccc(F)cc2)nn1)S(=O)(=O)c1ccc(OCCF)cc1`, the pIC50 is 8.30 against Neutrophil collagenase, 7.96 in data set [1], 9.00 against Collagenase 3 and 8.05 in [2].

Take `CC(C)[C@H](C(=O)NO)N(CCN=[N+]=[N-])S(=O)(=O)c1ccc(OCCF)cc1`: the pIC50 at Neutrophil collagenase is 9.00; in data set [1], 8.40; against Collagenase 3 it was 9.00; in [2], 8.40.

For the molecule `CC(C)[C@H](C(=O)NO)N(Cc1cn(CCOCCOCCOCCOc2cccnc2F)nn1)S(=O)(=O)c1ccc(OCCF)cc1`, the pIC50 against Neutrophil collagenase was 9.52; in data set [1], 9.70; at Collagenase 3, 9.52; in data set [2], 9.30.

Consider `Cc1ccc(S(=O)(=O)N(CCn2cc(COCCOCCOCCOCCOCCF)nn2)[C@@H](C(=O)NO)C(C)C)cc1`, for which the pIC50 against Neutrophil collagenase was 8.70; in data set [1] it was 9.40; on Collagenase 3, 10.00; in data set [2], 8.52.

For `COc1ccc(S(=O)(=O)N(CCn2cc(CN(C)S(=O)(=O)c3ccc(F)cc3)nn2)[C@@H](C(=O)NO)C(C)C)cc1`, the pIC50 on Neutrophil collagenase is 9.00; in [1], 8.52; at Collagenase 3, 9.00; in data set [2], 8.52.

Take `COc1ccc(S(=O)(=O)N(CCN=[N+]=[N-])[C@@H](C(=O)NO)C(C)C)cc1`: the negative-log IC50 (pIC50) is 8.70 on Neutrophil collagenase, 8.22 in [1], 8.05 on Collagenase 3 and 9.05 in data set [2].

For the molecule `COc1ccc(S(=O)(=O)N(CCn2cc(CNS(=O)(=O)c3ccc(F)cc3)nn2)[C@@H](C(=O)NO)C(C)C)cc1`, the pIC50 against Neutrophil collagenase was 9.70; in data set [1], 9.22; against Collagenase 3, 10.05; in data set [2], 8.30.

For `CC(C)[C@H](C(=O)NO)N(Cc1cn(CCF)nn1)S(=O)(=O)c1ccc(OCCF)cc1`, the pIC50 against Neutrophil collagenase is 8.70; in data set [1] it was 8.15; against Collagenase 3, 9.15; in data set [2] it was 8.70.

For the molecule `CC(C)[C@H](C(=O)NO)N(Cc1cn(CCOCCOCCOCCF)nn1)S(=O)(=O)c1ccc(OCCF)cc1`, the negative logarithm of the IC50 (pIC50) was 9.70 against Neutrophil collagenase, 9.70 in data set [1], 9.22 on Collagenase 3 and 8.70 in [2].

For the molecule `CC(C)[C@H](C(=O)NO)N(CCn1cc(COCCOCCOCCOCCOCCF)nn1)S(=O)(=O)c1ccc(OCCF)cc1`, the pIC50 on Neutrophil collagenase was 7.46; in [1] it was 8.00; on Collagenase 3, 8.15; in data set [2], 8.30.

Turning to `CC(C)[C@H](C(=O)NO)N(CCn1cc(CCCCOc2cccnc2F)nn1)S(=O)(=O)c1ccc(OCCF)cc1`, the pIC50 is 10.30 on Neutrophil collagenase, 9.10 in data set [1], 10.15 against Collagenase 3 and 9.40 in data set [2].

Turning to `COc1ccc(S(=O)(=O)N(CCn2cc(COCCOCCOCCOCCOCCF)nn2)[C@@H](C(=O)NO)C(C)C)cc1`, the pIC50 was 9.00 on Neutrophil collagenase, 8.70 in [1], 8.22 against Collagenase 3 and 8.40 in data set [2].

Take `CC(C)[C@H](C(=O)NO)N(CCn1cc(CNS(=O)(=O)c2ccc(F)cc2)nn1)S(=O)(=O)c1ccc(OCCF)cc1`: the pIC50 at Neutrophil collagenase is 9.15; in [1], 8.52; against Collagenase 3 it was 10.00; in data set [2], 8.40.

Take `COc1ccc(S(=O)(=O)N(CCn2cc(CCC[18F])nn2)[C@@H](C(=O)NO)C(C)C)cc1`: the Drug uptake entry was “Not Active” with Brain; 3.55 % ID/g in the data set on Mus musculus [3]; 7.1 % ID/g in the data set on Mus musculus [4]; 15.97 % ID/g with Mus musculus [5]; “Not Active” with Lung; 0.67 % ID/g in the data set on Kidney. Further, the Drug uptake entry is recorded as “Not Active” in the data set on Mus musculus [6]; 4.32 % ID/g in the data set with Mus musculus [7]; 2.47 % ID/g in the data set on Mus musculus [8]; 6.21 % ID/g in the data set on Mus musculus [9]; 30.27 % ID/g in the data set on Mus musculus [11]; “Not Active” in the data set on Muscle tissue. The logD (in general, lipophilicity at a set pH, counting ionised and neutral species) at 1 min in data set [10] was 1.25. Moreover, the Stability result with Serum was “Stable”.

For `COc1ccc(S(=O)(=O)N(CCn2cc(CCCCOc3cccnc3F)nn2)[C@@H](C(=O)NO)C(C)C)cc1`, the pIC50 was 9.30 against Neutrophil collagenase, 9.52 in data set [1], 10.40 against Collagenase 3 and 9.05 in [2].

`Cc1ccc(S(=O)(=O)N(CCn2cc(CCCCOc3cccnc3F)nn2)[C@@H](C(=O)NO)C(C)C)cc1`: the pIC50 at Neutrophil collagenase was 8.40; in data set [1], 8.22; against Collagenase 3 it was 8.52; in data set [2], 8.52.

With `Cc1ccc(S(=O)(=O)N(CCn2cc(CCCF)nn2)[C@@H](C(=O)NO)C(C)C)cc1`, the pIC50 on Neutrophil collagenase was 9.05; in data set [1], 8.52; at Collagenase 3, 9.52; in data set [2], 8.70.

Take `CC(C)[C@H](C(=O)NO)N(CCn1cc(CCCF)nn1)S(=O)(=O)c1ccc(OCCF)cc1`: the pIC50 on Neutrophil collagenase is 9.40; in [1], 8.70; on Collagenase 3, 10.15; in [2], 8.70.

For `COc1ccc(S(=O)(=O)N(CCn2cc(CCCF)nn2)[C@@H](C(=O)NO)C(C)C)cc1`, the pIC50 against Neutrophil collagenase is 9.40; in [1] it was 10.15; against Collagenase 3, 10.30; in data set [2], 9.15.

Values taken from ChEMBL document CHEMBL2424572 (J Med Chem, 2013).
